# Reference: article PMC4002122 (Chemical Research in Toxicology, 2014)
# Legend:
# Format in all cases: in vitro ADME
# Settings in all cases: 250 μM substrate, 5 μg protein, 60 min, 37 °C
# UGT1A4 = molecular target: T1, UGT1A4 (Homo sapiens, UniProt P22310); assay: Screening of recombinant UGT1A4 for glucuronidation activity
# T1 sequence (P22310 29-534): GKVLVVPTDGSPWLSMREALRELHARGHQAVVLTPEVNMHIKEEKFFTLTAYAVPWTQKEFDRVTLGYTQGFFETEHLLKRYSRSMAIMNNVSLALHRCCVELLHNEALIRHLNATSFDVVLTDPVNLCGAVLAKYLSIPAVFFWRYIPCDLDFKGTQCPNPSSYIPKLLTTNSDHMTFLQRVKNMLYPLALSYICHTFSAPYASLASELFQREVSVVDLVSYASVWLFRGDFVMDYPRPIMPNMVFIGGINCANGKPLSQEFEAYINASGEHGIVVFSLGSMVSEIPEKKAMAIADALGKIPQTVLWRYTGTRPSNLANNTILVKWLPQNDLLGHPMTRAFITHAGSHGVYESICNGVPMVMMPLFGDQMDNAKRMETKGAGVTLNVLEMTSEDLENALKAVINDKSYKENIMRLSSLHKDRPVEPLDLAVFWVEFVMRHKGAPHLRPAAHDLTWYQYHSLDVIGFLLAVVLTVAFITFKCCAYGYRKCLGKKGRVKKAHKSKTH
# In short: (§1)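 UGT1A1, 1A3, 1A4 and 1A6–1A10 were His-tagged and expressed in baculovirus-infected Sf9 cells; UGT2B4, 2B7, 2B15 and 2B17 were commercial membranes run per supplier protocol. 5 μg membrane protein with 250 μM substrate, 2 mM UDP-GlcUA, Tris–HCl pH 7.4, MgCl2, saccharolactone, 2% DMSO; 37 °C, 60 min; no-substrate controls. Products measured by HPLC-UV/vis; β-glucuronidase hydrolysis separated O- from carboxyl glucuronides.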
# UGT1A10 = molecular target: T2, UGT1A10 (Homo sapiens, UniProt Q9HAW8); assay: Screening of recombinant UGT1A10 for glucuronidation activity
# T2 sequence (Q9HAW8 26-530): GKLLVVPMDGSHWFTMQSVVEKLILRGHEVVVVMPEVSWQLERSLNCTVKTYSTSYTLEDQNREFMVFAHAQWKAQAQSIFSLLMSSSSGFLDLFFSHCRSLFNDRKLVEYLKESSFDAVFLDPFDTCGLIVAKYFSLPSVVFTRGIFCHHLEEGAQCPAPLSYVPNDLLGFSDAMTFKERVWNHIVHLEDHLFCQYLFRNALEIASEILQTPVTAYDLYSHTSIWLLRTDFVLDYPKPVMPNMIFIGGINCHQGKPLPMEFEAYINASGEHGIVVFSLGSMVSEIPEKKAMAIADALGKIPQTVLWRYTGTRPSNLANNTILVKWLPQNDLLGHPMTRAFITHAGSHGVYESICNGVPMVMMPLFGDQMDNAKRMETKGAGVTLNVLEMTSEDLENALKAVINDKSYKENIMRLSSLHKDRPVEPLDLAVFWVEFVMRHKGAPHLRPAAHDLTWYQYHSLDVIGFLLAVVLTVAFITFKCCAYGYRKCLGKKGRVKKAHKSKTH
# In short: as §1
# UGT1A7 = molecular target: T3, UGT1A7 (Homo sapiens, UniProt Q9HAW7); assay: Screening of recombinant UGT1A7 for glucuronidation activity
# T3 sequence (Q9HAW7 26-530): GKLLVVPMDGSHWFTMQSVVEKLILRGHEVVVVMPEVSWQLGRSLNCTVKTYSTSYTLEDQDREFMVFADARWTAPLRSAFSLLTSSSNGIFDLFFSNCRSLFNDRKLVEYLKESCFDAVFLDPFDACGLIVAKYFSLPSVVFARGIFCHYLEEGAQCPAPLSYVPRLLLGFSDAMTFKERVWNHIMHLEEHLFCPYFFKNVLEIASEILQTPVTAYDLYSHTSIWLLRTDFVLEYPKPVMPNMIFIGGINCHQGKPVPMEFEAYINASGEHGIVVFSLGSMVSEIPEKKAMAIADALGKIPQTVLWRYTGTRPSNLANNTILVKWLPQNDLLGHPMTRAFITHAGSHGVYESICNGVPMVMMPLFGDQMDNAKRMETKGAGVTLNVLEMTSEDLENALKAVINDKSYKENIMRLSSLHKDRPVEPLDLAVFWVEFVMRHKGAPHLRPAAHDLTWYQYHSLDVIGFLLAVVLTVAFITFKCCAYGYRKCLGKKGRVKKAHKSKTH
# In short: as §1
# UGT1A3 = molecular target: T4, UGT1A3 (Homo sapiens, UniProt P35503); assay: Screening of recombinant UGT1A3 for glucuronidation activity
# T4 sequence (P35503 29-534): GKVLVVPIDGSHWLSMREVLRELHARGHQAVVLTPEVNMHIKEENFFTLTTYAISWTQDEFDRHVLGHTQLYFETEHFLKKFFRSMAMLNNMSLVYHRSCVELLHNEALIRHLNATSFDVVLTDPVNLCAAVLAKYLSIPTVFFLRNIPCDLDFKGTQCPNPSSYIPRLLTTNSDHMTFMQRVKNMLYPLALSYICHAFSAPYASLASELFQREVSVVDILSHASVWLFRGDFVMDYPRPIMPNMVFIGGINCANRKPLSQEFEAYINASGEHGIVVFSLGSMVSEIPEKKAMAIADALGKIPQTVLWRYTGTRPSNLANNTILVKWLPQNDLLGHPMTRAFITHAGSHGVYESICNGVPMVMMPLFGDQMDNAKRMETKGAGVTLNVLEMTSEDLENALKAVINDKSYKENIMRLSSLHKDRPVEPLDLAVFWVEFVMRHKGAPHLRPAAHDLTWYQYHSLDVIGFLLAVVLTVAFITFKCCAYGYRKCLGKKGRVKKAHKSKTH
# In short: as §1
# UGT1A8 = molecular target: T5, UGT1A8 (Homo sapiens, UniProt Q9HAW9); assay: Screening of recombinant UGT1A8 for glucuronidation activity
# T5 sequence (Q9HAW9 26-530): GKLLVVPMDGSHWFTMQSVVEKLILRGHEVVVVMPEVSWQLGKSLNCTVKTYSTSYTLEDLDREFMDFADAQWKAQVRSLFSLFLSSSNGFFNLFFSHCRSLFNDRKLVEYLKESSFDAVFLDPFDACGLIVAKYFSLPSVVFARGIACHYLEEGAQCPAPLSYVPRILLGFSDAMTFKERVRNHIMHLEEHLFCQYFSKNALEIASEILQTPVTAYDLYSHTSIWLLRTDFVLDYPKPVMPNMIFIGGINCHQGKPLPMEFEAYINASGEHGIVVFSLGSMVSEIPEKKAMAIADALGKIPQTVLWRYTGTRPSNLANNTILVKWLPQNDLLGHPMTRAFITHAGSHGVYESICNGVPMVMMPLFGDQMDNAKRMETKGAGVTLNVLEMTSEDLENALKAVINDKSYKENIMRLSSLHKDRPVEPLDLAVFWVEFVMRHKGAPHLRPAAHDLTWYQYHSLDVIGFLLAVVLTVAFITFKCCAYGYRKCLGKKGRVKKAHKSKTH
# In short: as §1
Structure (SMILES),glucuronidation activity (glucuronide formed) (UGT1A4),glucuronidation activity (glucuronide formed) (UGT1A10),glucuronidation activity (glucuronide formed) (UGT1A7),glucuronidation activity (glucuronide formed) (UGT1A3),glucuronidation activity (glucuronide formed) (UGT1A8)
"COc1cc(/C=C/c2cc([N+](=O)[O-])c(O)c([N+](=O)[O-])c2)cc(OC)c1 [DNR-1, (E)-4-(3,5-dimethoxystyryl)-2,6-dinitrophenol]",No activity,No activity,No activity,No activity,No activity
"COc1ccc(/C=C(/C(=O)O)c2cc(OC)c(OC)c(OC)c2)cc1O [NI-12a, (E)-3-(3-hydroxy-4-methoxyphenyl)-2-(3,4,5-trimethoxyphenyl)acrylic acid]",not active,only the hydroxyl metabolite,only the hydroxyl metabolite,both COO- and O-glucuronides,only the hydroxyl metabolite
"COc1ccc(C=Cc2cc(OC)cc(OC)c2/C=N/O)cc1 [NI-ST-05, (E)-2,4-dimethoxy-6-(4-methoxystyryl)benzaldehyde oxime]",inactive,catalyzed the formation of the C=N–O-glucuronide,inactive,inactive,inactive
